PMC2988655 (Journal of immunology (Baltimore, Md. : 1950), 2010)
Where two headings read alike, the source gives them in different places. Where a SMILES comes first, the peptide text is derived from it. [ ]: non-standard residue; d: D form. The star is where a group is joined. Sta = CC(C)C[C@H](N)[C@@H](O)CC(=O)O; Isovaleryl = CC(C)CC(=O)*; CH2Cl = ClC*

Assays:
[1] = system: HLA-I presentation of M. tuberculosis epitopes by H37Rv-eGFP-infected DCs; assay: cells; format: cell-based, human; details: for inhibition at 10 µg/mL: Homo sapiens, T-cell
DCs = assay: Toxicity of inhibitor to DCs; format: cell-based; details: human DCs
Outline: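 Human DCs were derived from leukapheresis PBMCs. Adherent PBMCs were cultured 5 d with GM-CSF (10 ng/ml) and IL-4 (10 ng/ml) in RPMI 1640 with 10% pooled human serum, 4 mM L-glutamine and gentamicin (50 μg/ml).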

[2] = molecular target: Purified 20S immunoproteasomes (Homo sapiens, UniProt P28062+P28065+P40306); assay: In vitro proteasome digestion of CFP10_2–21; format: biochemical; details: epoxomicin 1 μM, 20 h, 37°C
[3] = system: CD8^+ T cells present in PBMCs; details: PBMCs of the donor from whom the clone was derived; cited from earlier work
TAP = molecular target: T1, TAP (Homo sapiens, UniProt Q03518+Q03519); assay: ICP47-mediated TAP inhibition, intracellular IFN-γ staining of T cell clones; format: cell-based; details: adenovirus-ICP47-transduced DCs pulsed with 0.25–1 μg/ml cognate peptides
T1 sequence (Q03518 1-748): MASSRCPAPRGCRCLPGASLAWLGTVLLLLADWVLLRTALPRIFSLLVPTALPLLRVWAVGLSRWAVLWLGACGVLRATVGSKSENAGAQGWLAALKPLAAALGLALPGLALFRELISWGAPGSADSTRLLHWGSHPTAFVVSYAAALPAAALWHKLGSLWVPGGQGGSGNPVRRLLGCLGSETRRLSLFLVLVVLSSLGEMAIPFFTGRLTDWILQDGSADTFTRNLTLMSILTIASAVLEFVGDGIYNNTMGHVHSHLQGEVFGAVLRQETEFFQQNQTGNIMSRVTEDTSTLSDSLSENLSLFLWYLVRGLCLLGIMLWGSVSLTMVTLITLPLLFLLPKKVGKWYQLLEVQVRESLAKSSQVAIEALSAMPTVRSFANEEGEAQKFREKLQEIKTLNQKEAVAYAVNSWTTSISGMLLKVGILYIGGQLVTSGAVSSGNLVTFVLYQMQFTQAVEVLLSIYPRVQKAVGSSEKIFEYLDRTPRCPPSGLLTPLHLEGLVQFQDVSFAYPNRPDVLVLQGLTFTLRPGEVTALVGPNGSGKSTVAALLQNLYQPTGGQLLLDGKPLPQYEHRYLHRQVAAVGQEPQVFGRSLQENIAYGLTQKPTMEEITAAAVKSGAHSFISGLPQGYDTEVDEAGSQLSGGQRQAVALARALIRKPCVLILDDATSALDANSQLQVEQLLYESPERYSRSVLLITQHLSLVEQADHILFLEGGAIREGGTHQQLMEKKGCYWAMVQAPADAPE
T1 sequence (Q03519 1-686): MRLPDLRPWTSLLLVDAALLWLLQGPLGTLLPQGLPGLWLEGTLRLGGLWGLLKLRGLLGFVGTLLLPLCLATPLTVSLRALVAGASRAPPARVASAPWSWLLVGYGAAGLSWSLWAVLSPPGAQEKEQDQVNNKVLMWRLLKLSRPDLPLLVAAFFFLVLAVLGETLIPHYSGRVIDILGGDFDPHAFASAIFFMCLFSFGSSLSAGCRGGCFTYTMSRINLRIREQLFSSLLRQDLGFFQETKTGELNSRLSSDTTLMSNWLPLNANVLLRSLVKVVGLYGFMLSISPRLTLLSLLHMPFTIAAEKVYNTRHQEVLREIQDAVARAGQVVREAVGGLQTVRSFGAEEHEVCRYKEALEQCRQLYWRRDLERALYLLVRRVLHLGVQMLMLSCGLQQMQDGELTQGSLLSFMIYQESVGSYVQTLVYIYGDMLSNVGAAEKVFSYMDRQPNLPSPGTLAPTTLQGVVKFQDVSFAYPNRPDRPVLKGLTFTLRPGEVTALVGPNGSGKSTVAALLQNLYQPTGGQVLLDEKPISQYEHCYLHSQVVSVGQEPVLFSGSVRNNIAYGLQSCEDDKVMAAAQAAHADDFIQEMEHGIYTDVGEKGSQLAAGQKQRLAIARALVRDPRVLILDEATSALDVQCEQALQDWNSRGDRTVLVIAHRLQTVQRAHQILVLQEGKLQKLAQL

[4] = […], AAF-CMK at highest possible nontoxic dose, data not shown
[5] = cycloheximide 10 μg/ml, […], Fig. 5

C[C@H](N)C(=O)N[C@@H](C)C(=O)N[C@@H](Cc1ccccc1)C(=O)CCl [AAF-CMK] (H-Ala-Ala-Phe-CH2Cl)
Effect on presentation of the EsxJ24–34 or CFP10_75–83 epitope [1, 4]: no effect

CO/C1=C\C(C)=C\[C@@H](C)[C@@H](O)[C@@H](C)C/C(C)=C/C=C/[C@H](OC)[C@@H]([C@@H](C)[C@@H](O)[C@H](C)[C@@]2(O)C[C@@H](O)[C@H](C)[C@@H](C(C)C)O2)OC1=O [Bafilomycin, bafilomycin]
Effect on presentation of all of the epitopes examined ([1]; […], BFA 0.1 μg/ml, bafilomycin 0.2 μM, Fig. 1): did not significantly inhibit

C[C@@H]1C[C@@H]([C@H](O)CC2CC(=O)NC(=O)C2)C(=O)[C@@H](C)C1 [Cycloheximide, cycloheximide]
inhibition at 10 µg/mL ([1]; read-out: Inhibition of presentation of epitope CFP10_2–12): > 70% | inhibition at 10 µg/mL ([1]; read-out: Inhibition of presentation of epitope EsxJ24–34): > 70% | Effect on presentation of the HLA-E–presented epitope [1, 5]: enhanced presentation | Effect on presentation of the epitope CFP10_2–9 [1, 5]: only slightly inhibited

CC[C@H](C)[C@H](NC(=O)[C@H]([C@@H](C)CC)N(C)C(C)=O)C(=O)N[C@H](C(=O)N[C@@H](CC(C)C)C(=O)[C@@]1(C)CO1)[C@@H](C)O [Epoxomicin, epoxomicin]
Effect on presentation of CFP10_2–9 and Ag85B144–153 epitopes ([1]; epoxomicin 1–10 μM, […], Fig. 2): ablated | Highest dose that was nontoxic to DCs (DCs): 10 µM | Effect on amount of CFP10_2–11 generated from CFP10_2–21 by proteasomes ([2]; IFN-γ ELISPOT and LC-MS): drastically reduced | Effect on generation of CFP10_2–12 from CFP10_2–21 by proteasomes ([2]; detectible by T cell assay but not LC-MS): enhanced the generation

CCN(CC)CCCC(C)Nc1ccnc2cc(Cl)ccc12 (stereo not shown) [chloroquine]
Effect on presentation of the EsxJ24–34 or CFP10_75–83 epitope [1]: neither of these epitopes was inhibited

CC(=O)N[C@@H](CC(C)C)C(=O)N[C@@H](CC(C)C)C(=O)N[C@H](C=O)CCCNC(=N)N [leupeptin]
Effect on presentation of the EsxJ24–34 or CFP10_75–83 epitope [1, 4]: did not block

CC(C)CC(=O)N[C@H](C(=O)N[C@H](C(=O)N[C@@H](CC(C)C)[C@@H](O)CC(=O)N[C@@H](C)C(=O)N[C@@H](CC(C)C)[C@@H](O)CC(=O)O)C(C)C)C(C)C [pepstatin A] (Isovaleryl-VV[Sta]A[Sta]-OH)
Effect on presentation of the EsxJ24–34 or CFP10_75–83 epitope [1, 4]: did not block

AEMKTDAA [CFP10_2–9]
Ex Vivo Frequency of CD8+ T cells present in PBMCs specific for the indicated epitope [3]: 1/102

EMKTDAATL [CFP10_3–11]
Ex Vivo Frequency of CD8+ T cells present in PBMCs specific for the indicated epitope [3]: 1/646

ICP47: HSV-1–encoded protein, prevents peptide binding to cytosolic face of TAP; expressed from an adenovirus vector
Effect on presentation of cognate peptide to CD8+ T cell clones (TAP): no effect
